# INS-1E GSIS act = GLuc luminescence reporter in INS-1E cells, primary screen for activators of glucose-dependent secretion of insulin; INS-1E GLuc reporter insulin secretion, 2-3 h; activation, % at 16.6 µM; 370,000 tested, 0.61% active;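 active = lowest replicate activation of at least 40%, so every replicate reaches that level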;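 note: 0% = median of neutral control wells and 100% = median of IBMX positive control wells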
# MLL AF4-AF9 inh = inhibitors of AF4 peptide binding to AF9, primary screen, biochemical, AlphaScreen, biotin-AF4 peptide, FLAG-AF9, single point; inhibition, % at 10 µM; Protein AF-9 (Homo sapiens), P42568; 350,000 tested, 0.47% active;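 active = every replicate reaching a set inhibition limit, whatever the replicate mean, cut at about 25% in these data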;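 note: 0% = plate neutral control median and 100% = total signal loss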
# Target sequence (P42568 whole entry, looked up): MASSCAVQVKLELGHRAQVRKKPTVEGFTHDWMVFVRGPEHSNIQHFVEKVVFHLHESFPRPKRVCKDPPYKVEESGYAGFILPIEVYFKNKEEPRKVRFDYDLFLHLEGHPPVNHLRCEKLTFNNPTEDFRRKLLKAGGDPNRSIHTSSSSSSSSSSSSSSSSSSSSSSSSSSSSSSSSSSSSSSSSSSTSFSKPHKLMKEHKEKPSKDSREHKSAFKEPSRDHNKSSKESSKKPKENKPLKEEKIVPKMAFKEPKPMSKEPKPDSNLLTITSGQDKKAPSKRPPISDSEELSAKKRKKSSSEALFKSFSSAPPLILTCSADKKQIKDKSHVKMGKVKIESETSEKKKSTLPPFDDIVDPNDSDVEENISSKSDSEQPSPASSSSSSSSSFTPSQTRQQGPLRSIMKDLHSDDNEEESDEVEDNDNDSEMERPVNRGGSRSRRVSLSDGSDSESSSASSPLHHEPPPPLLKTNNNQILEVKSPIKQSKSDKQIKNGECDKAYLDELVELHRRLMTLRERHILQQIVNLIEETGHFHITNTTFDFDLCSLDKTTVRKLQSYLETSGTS
# ERAP1 HTS inh = human ERAP1 aminopeptidase inhibitors, primary screen, biochemical, single point, plate reader; 340,000 tested, 0.15% active; inhibition, % at 10.7 µM; Endoplasmic reticulum aminopeptidase 1 (Homo sapiens), Q9NZ08; recombinant ERAP1, Leu-AMC fluorescence, 60 min;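 active = mean replicate inhibition of at least 30%, or all replicates individually reaching that 30% level; inactive = mean below 30% and not every replicate reaching it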;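 note: 0% = neutral control wells and 100% = L-leucinethiol positive control wells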
# S100A4 inh HTS = inhibitors of S100A4-myosin IIA peptide binding, primary screen, biochemical, fluorescence polarization, TAMRA-MyoIIA peptide | Protein S100-A4 (Homo sapiens), P26447 | inhibition, % at 10.7 µM | 360,000 tested, 0.14% active;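 active = mean inhibition of at least 70% across replicates, with every replicate also reaching that level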
# Target sequence (P26447 whole entry, looked up): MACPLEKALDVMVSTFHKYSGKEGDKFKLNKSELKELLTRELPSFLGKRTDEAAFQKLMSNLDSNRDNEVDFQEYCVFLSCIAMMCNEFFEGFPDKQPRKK
#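 Material: human S100A4 monomer with TAMRA-labelled myosin IIA peptide; buffer or medium: HEPES pH 7.2 with CaCl2, KCl, NaCl, DTT, Triton; compound dosing: one concentration per compound; schedule: 5 min incubation before reading; benchmarks: neutral control DMSO, positive control TFP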
# RAD52 inh = RAD52 DNA annealing inhibitors, primary screen, biochemical, FRET, single point, set 2; DNA repair protein RAD52 homolog (Homo sapiens), P43351; recombinant RAD52 DNA annealing, FRET fluorescence; inhibition, % at 18.7 µM; 360,000 tested, 0.46% active;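 active = every replicate showing at least 50% inhibition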
# RAD52 DNA ctr = DNA-binding compounds via dye displacement, dose response, artefact control for RAD52 inhibitor project, biochemical, fluorescence polarization, cherry-pick; shares compounds with RAD52 inh; Salmon sperm DNA/acridine orange FP displacement; AC50, µM; 1,000 tested, 8% active;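 active = fitted half-maximal concentration for signal loss at or below twice the highest dose tested, in every separate run, actives reach about 64 µM in these data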
# Active calls of the source: *; i = inactive; · = not tested or not shown; ! = not confirmed by another sample. Rows were chosen to be rich in hits. Some 1.5% of all compounds tested hit in one or more screens of this group.
SMILES,INS-1E GSIS act,MLL AF4-AF9 inh,ERAP1 HTS inh,S100A4 inh HTS,RAD52 inh,RAD52 DNA ctr
CN(C)CCCNC(=O)C[C@H]1C[C@H](C(=O)N2CCOCC2)[C@@]2(CCC3CCCC3)c3[nH]c4cc(-c5ccco5)ccc4c3CCN2C1=O,9.3,40.6*,·,-0.4,51.6*,i
COc1cccc(C(=O)c2cc3cc(Cl)ccc3[nH]2)c1,-2.4,-8.1,-1.9,-3.0,-13.1,·
Cn1cc(C=C2C(=O)CC(C)(C)CC2=O)c2ccccc21,3.2,11.5,2.6,-4.0,-16.5,·
Cc1cc(N2CCN(C)CC2)nc2ccc(NC(=S)N3CCCCC3)cc12,6.3,20.8,-0.5,-4.9,71.2*,i
COc1cc(C)c2sc3ccccc3c(=O)c2c1NCCN(C)C,-9.2,44.7*,5.5,0.2,94.5*,17.5µM*
Cc1ccc(NCCN(C)C)c2c(=O)c3cc(O)ccc3sc12,109.4,39.2*,63.9*,1.4,84.2*,11.9µM*
NC(=S)NN=C1c2cc(OCCN3CCOCC3)ccc2-c2ccc(OCCN3CCOCC3)cc21,6.3,12.4,1.3,3.3,87.2*,i
Cc1ccc(-c2cc(C(=O)OC3CCOC3=O)c3ccccc3n2)c(C)c1 (stereo not given),56.0,1.0,-3.0,1.4,-31.5,·
CC(=O)Nc1ccc(CNc2nc(NC(C)C)nc3cc(-c4ccccc4)sc23)cc1,5.4,0.6,7.1,-5.3,96.6*,i
C[C@@H]1CN([C@@H](C)CO)C(=O)c2cccc(NC(=O)Nc3ccc(F)cc3)c2O[C@H]1CN(C)Cc1ccccc1,-15.4,-2.9,-2.2,2.2,-7.4,·
C[C@@H]1CN([C@@H](C)CO)C(=O)c2cc(C#Cc3ccncc3)cnc2O[C@H]1CN(C)C(=O)c1ccccc1F,-11.6,-11.9,5.1,0.0,1.5,·
C[C@@H]1CCCCO[C@@H](CN(C)C(=O)Nc2ccc3c(c2)OCO3)[C@H](C)CN([C@H](C)CO)C(=O)c2cc(NC(=O)NC3CCCCC3)ccc2O1,-30.7,·,·,·,·,·
O=c1[nH]c2ccccc2nc1-c1cccs1,20.1,·,·,·,·,·
CCN(CC)Cc1cc(Nc2ccnc3cc(Cl)ccc23)ccc1O,8.7,8.9,-0.7,0.0,87.9*!,i
Cc1cc(C)n(-c2nc(NCCN(C)C)c3c4c(sc3n2)CCCC4)n1,52.9*,8.2,8.3,6.3,83.2*,i
CN(C)CCCNc1cc(-c2ccccc2)nc2cc(-c3cccc(F)c3)nn12,26.4,6.6,18.2,-5.9,66.6*,i
C[C@@H]1CC=CC[C@@H](c2ccccc2)NC(=O)[C@H](Cc2ccccc2)N(C)C(=O)c2ccccc2O1 (mixture of isomers),-11.1,·,·,·,·,·
O=C1N[C@@H](c2ccccc2)COCc2cn(nn2)CC[C@@H](Cc2ccc(C(F)(F)F)cc2)C(=O)N[C@@H](c2ccccc2)COCc2cn(nn2)CC[C@H]1Cc1ccc(C(F)(F)F)cc1,-38.1,·,·,·,·,·
CCCNC(=O)C[C@@H]1C[C@@H]2c3cc(NC(=O)CC4CC4)ccc3O[C@@H]2[C@@H](CO)O1,-4.6,1.4,2.7,-3.6,-9.2,·
COc1ccc(Cc2c(-c3ccc(OC)c(OC)c3)nc3c(C)cc(Br)cn23)c(C)c1,-26.5,3.3,9.7,-1.9,51.9*,i
O=C(CC1CC1)N1CC(=O)N2[C@H](CO)[C@@H](c3ccc(C#Cc4ccccc4)cc3)[C@@H]2C1,-5.2,6.4,-2.5,5.9,-19.4,·
O=C(O)c1cc(-n2nnnc2SCc2ccc([N+](=O)[O-])cc2)ccc1Cl,·,-11.8,-3.0,-4.9,105.0*,i
Nc1nc(N)c2cc(Sc3ccc(Cl)cc3)ccc2n1,186.8*,0.6,-0.2,-1.2,84.6*,i
CCCCc1nc2sc3c(SCCN(C)C)ncnc3c2c2c1CCC2,4.4,15.4,·,3.9,59.5*,i
Cc1noc(C)c1S(=O)(=O)Nc1ccc2c(c1)C(=O)N([C@@H](C)CO)C[C@H](C)[C@@H](CN(C)S(=O)(=O)c1ccc(F)cc1)OCCCC[C@@H](C)O2,-16.8,0.2,-1.2,-15.3,·,·
SMILES,INS-1E GSIS act,MLL AF4-AF9 inh,ERAP1 HTS inh,S100A4 inh HTS,RAD52 inh,RAD52 DNA ctr
COC(=O)C[C@@H]1CC[C@@H]2[C@H](COC[C@H](O)CN2CCC(F)(F)F)O1,-12.1,0.3,0.3,3.4,-4.8,·
Cc1cc(N2CCN(C)CC2)nc2ccc(NC(=S)N3CCN(c4ccc(Cl)cc4)CC3)cc12,-20.9,17.5,-5.4,-13.7,89.6*,i
COc1ccccc1CNC(=O)C[C@H]1C[C@H]2c3cc(NC(=O)NC4CCCC4)ccc3O[C@H]2[C@H](CO)O1,0.1,-2.6,-2.7,2.3,-7.4,·
CCN(CC)CCCNC(=O)c1csc(Nc2cccc3ccccc23)n1,0.3,16.9,1.9,4.4,91.9*,i
COc1ccc(NC(=O)N2CCCCN3[C@H](CO)[C@H](c4ccc(C#Cc5ccccc5)cc4)[C@@H]3C2)cc1,·,-5.2,3.8,-9.3,31.3,·
COc1ccc(CNC(=O)CCCn2c(=O)c3cccn3c3cccnc32)cc1,14.5,-3.0,-1.8,-3.3,-28.2,·
Cc1cc(N2CCN(C)CC2)nc2ccc(NC(=S)N3CCCCCC3)cc12,18.6,5.1,·,0.6,51.8*,i
CN1CCN(C2CCN(Cc3ccc(O)c4ncccc34)CC2)CC1,·,47.1*,-1.9,-0.6,91.8*,i
CCc1c(C)c2cc(Cl)c(O)c(CN(C)C)c2oc1=O,-10.8,-37.5,-102.4,-5.1,-6.9,·
COc1ccc2c3c([nH]c2c1)[C@@H](CO)N(C(=O)c1cnccn1)CC31CN(C(=O)c2cnccn2)C1,35.7,-1.0,·,·,·,·
CC(C)c1cn(CC[C@@H]2CC[C@H](NC(=O)C3CCOCC3)[C@@H](CO)O2)nn1,18.3,0.6,-0.9,2.8,1.2,·
CCCN1C[C@H](C)[C@@H](OC)CN(C)C(=O)c2cc(NC(=O)Nc3cccc(OC)c3)ccc2OC[C@H]1C,-8.8,·,·,·,·,·
CCN(CC)CCNc1ccc(CO)c2sc3ccccc3c(=O)c12,·,11.5,3.8,-4.4,54.1*,21.9µM*
COc1ccc(S(=O)(=O)N2CC3(CN(Cc4ccncc4)[C@@H](CO)c4[nH]c5cc(OC)ccc5c43)C2)cc1,15.3,·,·,·,·,·
COc1ccccc1Nc1nc(NCCCN(C)C)nc(N)c1[N+](=O)[O-],-13.9,14.8,-2.7,-1.4,94.7*,i
COc1ccc(CN(C)C[C@H]2OCCCC[C@H](C)Oc3ccc(NC(=O)NC4CCCCC4)cc3C(=O)N([C@H](C)CO)C[C@@H]2C)cc1,-5.6,6.0,-1.6,-9.7,8.5,·
COC1=C(Nc2ccc(OC)cc2)C(=O)c2ccccc2C1=O,-18.1,·,·,·,·,·
COc1cccc(C2=CC(=O)C(C(C)(C)C)N2C(C)(C)C)c1 (stereo not given),-28.6,2.4,·,0.9,79.5*,i
COc1ccccc1CNc1nc(NCc2ccc(NC(C)=O)cc2)c2sccc2n1,-8.8,-5.9,0.3,3.3,50.8*,i
